Assay [1] relates to L1210. As to the kind of experiment: The compound was tested for cell growth inhibitory activity against lymphoid leukemia L1210 cell line. It counts as functional, cell-based. As to conditions: Mus musculus. The gist of the method:
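Cultured lymphoid leukemia L1210 cells were grown with agent for 48 h. The value is the micromolar concentration that inhibits proliferation to 50% of control growth.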

In assay [2] the test system is L1210. As to the kind of experiment: Concentration that causes a mitotic index (number of cells in mitosis divided by total cells) of cultured lymphoid leukemia L1210 cells. It counts as functional, Mus musculus. The gist of the method:
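Cultured lymphoid leukemia L1210 cells were exposed to agent for 12 h. Mitotic index was taken as the number of cells in mitosis divided by total cells. The value is the micromolar concentration giving a mitotic index of 0.5.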

The test system of assay [3] is Mus musculus. As to the kind of experiment: Increase in life span (ILS) in mice implanted intraperitoneally with lymphocytic leukemia P388 cells at a nontoxic dose of 50 mg/kg. It counts as functional. As to conditions: P388, ip, route intraperitoneal.
The subject of assay [4] is Mus musculus. Briefly: Increase in life span (ILS) in mice implanted intraperitoneally with lymphocytic leukemia P388 cells at a nontoxic dose of 100 mg/kg; toxic dose by weight loss when repeated. To be noted: P388, ip, route intraperitoneal. The class given is functional.
Assay [5] deals with Mus musculus. Briefly: Increase in life span (ILS) in mice implanted intraperitoneally with lymphocytic leukemia P388 cells at a nontoxic dose of 200 mg/kg. The class given is functional. As to conditions: P388, ip, route intraperitoneal.
The test system of assay [6] is Mus musculus. Briefly: Increase in life span (ILS) in mice implanted intraperitoneally with lymphocytic leukemia P388 cells at a nontoxic dose of 100 mg/kg. It counts as functional. To be noted: P388, ip, route intraperitoneal.
Assay [7] relates to Mus musculus. Briefly: Increase in life span (ILS) in mice implanted intraperitoneally with lymphocytic leukemia P388 cells at a nontoxic dose of 200 mg/kg; toxic dose by weight loss when repeated. To be noted: P388, ip, route intraperitoneal. It counts as functional.
The test system of assay [8] is Mus musculus. Briefly: Increase in life span (ILS) in mice implanted intraperitoneally with lymphocytic leukemia P388 cells at a nontoxic dose of 2 mg/kg. It counts as functional. As to conditions: P388, ip, route intraperitoneal.

The compound `CCOC(=O)Nc1cc(N/N=C/c2ccccc2)c(N)c(N)n1` registered an IC50 in assay [1] of 4600 nM. In assay [2], this compound came in with an MI0.5 of 15 µM. In assay [3], this compound came in with an ILS at 50 mg/kg of 4%.

Consider `CCOC(=O)Nc1cc(N/N=C/c2ccccc2)c2[nH]cnc2n1`, for which half-maximal inhibition in assay [1] (IC50) required 250 nM. Besides, in assay [2], the MI0.5 was found to be 0.94 µM. Further, the increase in lifespan (ILS) at 100 mg/kg in assay [4] stood at 46%.

On to `CCOC(=O)Nc1cc2c(nc(S)n2/N=C/c2ccccc2)c(N)n1`, for which the IC50 in assay [1] is 470 nM. The same compound had an MI0.5 in assay [2] of 11 µM. This compound also displayed an increase in life span (ILS) at 200 mg/kg in assay [5] of 6%.

`CCOC(=O)Nc1cc2c(nc(S)n2N)c(N)n1`: the IC50 in assay [1] is above 30000 nM.

The compound `CCOC(=O)Nc1cc2c(nc(SCc3ccc(OC)cc3)n2N)c(N)n1` gave an IC50 in assay [1] of 60 nM. This compound displayed an ILS at 100 mg/kg in assay [6] of 24%.

As to `CCOC(=O)Nc1cc2c(nc(SCc3ccc4c(c3)OCO4)n2N)c(N)n1`, in assay [1], the midpoint of inhibition, the IC50, lay at 170 nM. The ILS at 100 mg/kg in assay [6] worked out at 25%.

Compound `CCOC(=O)Nc1cc2c(nc(SCc3ccccc3)n2N)c(N)n1` showed an ILS at 200 mg/kg in assay [7] of 39%. Besides, the 50% inhibitory concentration (IC50) in assay [1] was 600 nM. The MI0.5 in assay [2] worked out at 1.6 µM.

`CCOC(=O)Nc1cc2c(nc(SCc3ccccc3)n2/N=C/c2ccccc2)c(N)n1` registered an IC50 in assay [1] of 50000 nM.

Take `CCOC(=O)Nc1cc(N(C)/N=C/c2ccccc2)c2nc[nH]c2n1`: the IC50 in assay [1] stood at 3100 nM.

On to `CCOC(=O)Nc1cc(N/N=C/c2ccccc2)c2[nH]c(SCc3ccccc3)nc2n1`, for which the IC50 in assay [1] turned out to be 46000 nM.

Take `CCOC(=O)Nc1cc2[nH]c(-c3ccccc3)nc2c(N)n1`: in assay [1], 900 nM corresponded to half-maximal inhibition (IC50). In addition, the MI0.5 in assay [2] is 8 µM. The same compound gave an ILS at 200 mg/kg in assay [5] of 0%.

The compound `CCOC(=O)Nc1cc(N/N=C/c2ccccc2)c2[nH]c(S)nc2n1` yielded an IC50 in assay [1] of 1500 nM. This compound showed an MI0.5 in assay [2] of 5.5 µM. In addition, the ILS at 200 mg/kg in assay [5] came to 10%.

The compound `CCOC(=O)Nc1cc2c(c(N)n1)N=C(c1ccccc1)CN2` displayed an MI0.5 in assay [2] of 0.0028 µM. This compound came in with an ILS at 2 mg/kg in assay [8] of 51%.

As for `CCOC(=O)Nc1cc2c(ncn2/N=C/c2ccccc2)c(N)n1`, in assay [1], half-maximal inhibition (IC50) required 150 nM. This compound gave an MI0.5 in assay [2] of 0.61 µM. This compound had an ILS at 100 mg/kg in assay [4] of 39%.

The IC50 is the concentration that inhibits the measured activity by half. The term ILS denotes the gain in survival time of treated over control animals, in per cent.

Source of the values: ChEMBL document CHEMBL1124823, “Antimitotic agents: synthesis of imidazo[4,5-c]pyridin-6-ylcarbamates and imidazo[4,5-b]pyridin-5-ylcarbamates” (J Med Chem, 1990).
